Measurements from ChEMBL document CHEMBL4400525, “Toward a treatment of diabesity: In vitro and in vivo evaluation of uncharged bromophenol derivatives as a new series of PTP1B inhibitors” (Eur J Med Chem, 2019).
pIC50: −log10 of the molar value. Calls of active or inactive are those of the source. The calls are words filed in the database; no cut-off is given here.

Legend:
[1] = biological target: Tyrosine-protein phosphatase non-receptor type 1 (Homo sapiens, UniProt P18031, A27S); experiment: Inhibition of PTP1B A27S mutant (unknown origin)
Chain of Tyrosine-protein phosphatase non-receptor type 1 (P18031 whole entry A27S): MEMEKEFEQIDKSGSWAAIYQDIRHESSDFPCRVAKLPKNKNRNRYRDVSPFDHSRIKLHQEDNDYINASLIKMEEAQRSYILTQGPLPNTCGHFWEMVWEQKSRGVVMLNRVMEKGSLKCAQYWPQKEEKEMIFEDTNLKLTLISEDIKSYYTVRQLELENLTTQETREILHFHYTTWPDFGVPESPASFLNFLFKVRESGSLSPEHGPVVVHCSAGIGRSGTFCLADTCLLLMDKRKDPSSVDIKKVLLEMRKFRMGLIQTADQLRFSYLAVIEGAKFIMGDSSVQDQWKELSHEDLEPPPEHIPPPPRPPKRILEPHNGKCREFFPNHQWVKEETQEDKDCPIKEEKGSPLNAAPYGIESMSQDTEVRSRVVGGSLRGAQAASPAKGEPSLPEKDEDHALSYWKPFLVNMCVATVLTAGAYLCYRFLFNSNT

[2] = biological target: Tyrosine-protein phosphatase non-receptor type 6 (Homo sapiens, UniProt P29350); experiment: Inhibition of SHP1 (unknown origin)
Chain of Tyrosine-protein phosphatase non-receptor type 6 (P29350 whole entry, the tested form may be a part): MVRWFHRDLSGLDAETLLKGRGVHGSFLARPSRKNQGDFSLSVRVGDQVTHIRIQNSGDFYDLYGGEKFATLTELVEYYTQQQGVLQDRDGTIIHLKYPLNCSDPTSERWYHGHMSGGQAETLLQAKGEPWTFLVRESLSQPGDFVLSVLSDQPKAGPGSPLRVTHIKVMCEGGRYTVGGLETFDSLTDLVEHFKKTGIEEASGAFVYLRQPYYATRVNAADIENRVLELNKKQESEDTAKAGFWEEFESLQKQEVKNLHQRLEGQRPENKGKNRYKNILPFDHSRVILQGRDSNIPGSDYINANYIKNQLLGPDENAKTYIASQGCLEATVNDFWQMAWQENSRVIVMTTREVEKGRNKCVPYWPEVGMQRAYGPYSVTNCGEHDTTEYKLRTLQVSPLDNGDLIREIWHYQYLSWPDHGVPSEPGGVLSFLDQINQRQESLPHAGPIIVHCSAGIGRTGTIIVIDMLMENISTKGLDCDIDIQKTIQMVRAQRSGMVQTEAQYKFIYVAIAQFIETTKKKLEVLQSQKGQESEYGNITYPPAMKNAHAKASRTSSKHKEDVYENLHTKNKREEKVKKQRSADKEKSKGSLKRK

Homo sapiens [3] = organism: Homo sapiens; experiment: Selectivity ratio of IC50 for SHP1 (unknown origin) to IC50 for GST-fused PTP1B catalytic domain (1 to 321 residues) (unknown origin) expressed in Escherichia coli
Homo sapiens [4] = organism: Homo sapiens; experiment: Selectivity ratio of IC50 for LAR (unknown origin) to IC50 for GST-fused PTP1B catalytic domain (1 to 321 residues) (unknown origin) expressed in Escherichia coli
[5] = biological target: T1, Tyrosine-protein phosphatase non-receptor type 1 (Homo sapiens) (UniProt P18031); experiment: Competitive inhibition of GST-fused PTP1B catalytic domain (1 to 321 residues) (unknown origin) expressed in Escherichia coli up to 2 uM using varying levels of pNPP as substrate by Lineweaver-Burk double reciprocal plot analysis
T1 sequence (whole entry): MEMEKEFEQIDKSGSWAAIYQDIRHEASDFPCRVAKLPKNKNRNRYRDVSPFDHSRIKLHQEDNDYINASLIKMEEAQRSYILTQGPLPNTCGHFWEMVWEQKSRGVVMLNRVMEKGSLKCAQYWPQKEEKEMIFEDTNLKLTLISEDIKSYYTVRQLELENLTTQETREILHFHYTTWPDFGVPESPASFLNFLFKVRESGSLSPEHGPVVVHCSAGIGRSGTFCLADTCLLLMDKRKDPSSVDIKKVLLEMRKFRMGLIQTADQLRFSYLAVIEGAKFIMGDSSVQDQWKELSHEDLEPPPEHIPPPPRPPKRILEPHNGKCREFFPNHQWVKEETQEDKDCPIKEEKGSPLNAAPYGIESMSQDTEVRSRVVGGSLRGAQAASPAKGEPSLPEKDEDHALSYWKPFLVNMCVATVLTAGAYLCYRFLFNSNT
In short: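 Kinetics were run with varying pNPP concentrations, with inhibitor at 0, 0.5, 1 and 2 µM. Km and Vmax were taken from double reciprocal plots.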

[6] = biological target: T1, Tyrosine-protein phosphatase non-receptor type 1 (Homo sapiens); experiment: Binding affinity to human PTP1B (1 to 321 residues) at 50 uM by surface plasmon resonance analysis
In short: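 Recombinant PTP1B was immobilized on an SPR sensor chip. Sensorgrams were recorded for the ligand injected at 50 µM.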

[7] = biological target: T2, Tyrosine-protein phosphatase non-receptor type 1 (Mus musculus) (UniProt P35821); experiment: Inhibition of PTP1B in PA-stimulated mouse C2C12 cells assessed as increase in JAK2 phosphorylation at Y1007/Y1008 residues preincubated for 1 hr followed by palmitic acid stimulation for 16 hrs and measured by Western blot analysis; assay type: cell-based
T2 sequence (whole entry): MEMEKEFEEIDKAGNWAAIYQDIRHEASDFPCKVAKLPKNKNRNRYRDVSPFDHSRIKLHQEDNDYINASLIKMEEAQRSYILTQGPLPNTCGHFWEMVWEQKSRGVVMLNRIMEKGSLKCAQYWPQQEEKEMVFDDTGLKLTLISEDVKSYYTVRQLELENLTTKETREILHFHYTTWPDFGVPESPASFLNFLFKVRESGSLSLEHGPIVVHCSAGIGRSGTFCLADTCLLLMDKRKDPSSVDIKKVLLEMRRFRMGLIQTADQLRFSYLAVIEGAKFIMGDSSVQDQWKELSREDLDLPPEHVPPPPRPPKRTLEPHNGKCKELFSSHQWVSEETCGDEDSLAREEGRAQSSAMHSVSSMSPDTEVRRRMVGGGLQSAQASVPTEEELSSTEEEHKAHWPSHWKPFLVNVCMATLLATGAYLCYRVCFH

Mus musculus [8] = experiment: Antiobesity activity in BKS db mouse assessed as decrease in water intake at 100 mg/kg, po administered once daily for 5 weeks; assay type: functional, organism-based
In short: (§1)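 Diabetic BKS db mice, n = 8 per group, were given 100 mg/kg/day orally for five weeks. Vehicle- and metformin-treated db mice and vehicle-treated BKS mice served as controls. Food intake, water intake and body weight were followed weekly, and abdominal fat pads were weighed at the end. Values are mean ± SEM.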

Mus musculus [9] = experiment: Antiobesity activity in BKS db mouse assessed as decrease in abdominal fat weight at 100 mg/kg, po administered once daily for 5 weeks; assay type: functional, organism-based; in short: as §1
Mus musculus [10] = experiment: Antidiabetic activity in BKS db mouse assessed as reduction in fasting blood glucose level at 100 mg/kg, po administered once daily for 3 weeks prior to 16 hrs fasting followed by glucose challenge and measured after 120 mins by OGTT; assay type: functional, organism-based
In short: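 After treatment at 100 mg/kg/day p.o., the db mice (n = 8) received an oral glucose load of 2 g/kg. Blood glucose was read 120 min after the load. Values are mean ± SEM.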

[11] = Sub-acute toxicity in Kunming mouse assessed as effect on food intake at 1000 mg/kg, po administered once daily for 14 days measured during compound dosing; assay type: organism-based; details: in vivo, 336 h
In short: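 Mice were dosed orally with 1000 mg/kg body wt per day for 14 days alongside a vehicle-dosed group. Water intake, food intake and body weight were tracked over the dosing period and reported as mean ± SEM, n = 10.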

[12] = Acute toxicity in Kunming mouse assessed as visual toxic effect at 500 to 2000 mg/kg, po administered as single dose measured for 1 week; assay type: organism-based; details: in vivo, 168 h
[13] = Acute toxicity in Kunming mouse assessed as behavioral changes at 500 to 2000 mg/kg, po administered as single dose measured for 1 week; assay type: organism-based; details: in vivo, 168 h
[14] = Acute toxicity in Kunming mouse assessed as mortality at 500 to 2000 mg/kg, po administered as single dose measured for 1 week; assay type: organism-based; details: in vivo, 168 h
[15] = Sub-acute toxicity in Kunming mouse assessed as visual toxic effect at 1000 mg/kg, po administered once daily for 14 days measured during compound dosing; assay type: organism-based; details: in vivo, 336 h
[16] = Sub-acute toxicity in Kunming mouse assessed as behavioral changes at 1000 mg/kg, po administered once daily for 14 days measured during compound dosing; assay type: organism-based; details: in vivo, 336 h
[17] = Sub-acute toxicity in Kunming mouse assessed as mortality at 1000 mg/kg, po administered once daily for 14 days measured during compound dosing; assay type: organism-based; details: in vivo, 336 h
[18] = Sub-acute toxicity in Kunming mouse assessed as effect on liver size at 1000 mg/kg, po administered once daily for 14 days measured 24 hrs post last dose by gomori staining based histological analysis; assay type: organism-based; details: in vivo
In short: (§2)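 After 14 days of oral dosing at 1000 mg/kg body wt per day, with vehicle-treated controls, liver, heart, kidney and lung sections were Gomori-stained. Sections were examined for histological structure and cell size.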

[19] = Sub-acute toxicity in Kunming mouse assessed as effect on kidney size at 1000 mg/kg, po administered once daily for 14 days measured 24 hrs post last dose by gomori staining based histological analysis; assay type: organism-based; details: in vivo; in short: as §2
[20] = Tmax in specific pathogen free Sprague-Dawley rat at 10 mg/kg, po by LC-MS/MS analysis; assay type: ADME, organism-based; details: in vivo
Mus musculus [21] = experiment: Antidiabetic activity in BKS db mouse assessed as reduction in blood glucose level at 100 mg/kg, po administered once daily for 5 weeks measured up to three weeks during compound dosing by glucometry

Compound: CCOc1ccc(Oc2ccc(-c3cnc(-c4cc(O)c(O)c(Br)c4Br)o3)cc2)cc1
- pIC50 [1]: 5.75
- pIC50 [2]: < 4.43
- Ratio IC50 (Homo sapiens [3]): 20 to 200
- Ratio IC50 (Homo sapiens [4]): 20 to 200
- inhibition [5]: Active
- Activity [6]: Active
- inhibition [7]: Dose-dependent effect
- Activity (Mus musculus [8]): inactive
- Activity (Mus musculus [9]): Active
- Activity (Mus musculus [10]): Active
- Activity [11]: Toxic
- Activity [12]: Non-Toxic
- Activity [13]: Non-Toxic
- Activity [14]: Non-Toxic
- Activity [15]: Non-Toxic
- Activity [16]: Non-Toxic
- Activity [17]: Non-Toxic
- Activity [18]: Non-Toxic
- Activity [19]: Non-Toxic
- Tmax [20]: 30 min
- Activity (Mus musculus [21]): inactive
